According to ChEMBL document CHEMBL4627300, “Discovery of 1,8-naphthyridin-2-one derivative as a potent and selective sphingomyelin synthase 2 inhibitor” (Bioorg Med Chem, 2020):
≈ marks a conversion by molar mass, not a printed value. Calls of active or inactive are those of the source. No cut-off for these calls is given here.

Key:
[1] = target: T1, Phosphatidylcholine:ceramide cholinephosphotransferase 1 (Homo sapiens, UniProt Q86VZ5); assay: Inhibition of human recombinant C-terminal FLAG-tagged SMS1 expressed in mammalian expression system using C14-phosphatidylcholineD72 and C17-ceramide pre-incubated for 60 mins followed by incubation with substrate for 30 mins measured by RapidFire/MS assay
T1 sequence (Q86VZ5 whole entry): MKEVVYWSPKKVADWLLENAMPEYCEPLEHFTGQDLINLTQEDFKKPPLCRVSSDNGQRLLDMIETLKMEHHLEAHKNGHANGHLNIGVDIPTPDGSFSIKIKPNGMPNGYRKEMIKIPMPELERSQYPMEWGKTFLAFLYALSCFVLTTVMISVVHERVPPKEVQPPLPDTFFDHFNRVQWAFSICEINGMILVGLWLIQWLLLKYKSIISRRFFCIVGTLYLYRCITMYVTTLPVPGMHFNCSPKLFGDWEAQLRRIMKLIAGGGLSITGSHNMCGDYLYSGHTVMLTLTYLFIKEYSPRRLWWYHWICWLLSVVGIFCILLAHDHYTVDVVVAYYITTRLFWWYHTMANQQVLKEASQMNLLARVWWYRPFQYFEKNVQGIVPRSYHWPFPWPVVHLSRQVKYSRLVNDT
Procedure, shortened: (§1)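 C-terminal FLAG-tagged full-length SMS (human SMS1, mouse SMS2, human SMS2) transiently expressed in FreeStyle293 cells for 2 days; total membranes isolated by ultracentrifugation. Enzyme (30 µg/mL) preincubated 60 min with compound, then reacted 30 min at room temperature. Buffer: KCl, 0.1% BSA, 0.03% NP-40 substitute, 1 mM DTT, 10% DMSO. Substrates: 50 µM C14-PC-D72 and 1 µM C17-ceramide. Stopped with 2-propanol/formic acid containing C17-SM internal standard. Product C17-SM-d13 measured by RapidFire SPE and positive SRM MS. % inhibition calculated from peak area ratios against vehicle and no-reaction controls.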

[2] = target: T2, Phosphatidylcholine:ceramide cholinephosphotransferase 2 (Homo sapiens, UniProt Q8NHU3); assay: Inhibition of human recombinant C-terminal FLAG-tagged SMS2 expressed in Freestyle293 cell membrane using C14-phosphatidylcholineD72 and C17-ceramide pre-incubated for 60 mins followed by incubation with substrate for 30 mins measured by RapidFire/MS assay; procedure, shortened: as §1
T2 sequence (Q8NHU3 whole entry): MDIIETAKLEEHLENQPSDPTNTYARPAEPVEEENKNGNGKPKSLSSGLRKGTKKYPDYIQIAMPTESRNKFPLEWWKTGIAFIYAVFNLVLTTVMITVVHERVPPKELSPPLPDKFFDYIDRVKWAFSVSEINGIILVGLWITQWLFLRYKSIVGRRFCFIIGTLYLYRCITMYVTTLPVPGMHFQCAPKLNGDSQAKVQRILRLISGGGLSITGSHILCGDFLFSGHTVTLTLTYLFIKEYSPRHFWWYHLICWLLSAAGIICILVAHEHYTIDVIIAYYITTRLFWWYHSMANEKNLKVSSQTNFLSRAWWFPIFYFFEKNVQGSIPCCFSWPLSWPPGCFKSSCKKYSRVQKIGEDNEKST

[3] = target: T3, Phosphatidylcholine:ceramide cholinephosphotransferase 2 (Mus musculus, UniProt Q9D4B1); assay: Inhibition of mouse recombinant C-terminal FLAG-tagged SMS2 expressed in mammalian expression system using C14-phosphatidylcholineD72 and C17-ceramide pre-incubated for 60 mins followed by incubation with substrate for 30 mins measured by RapidFire/MS assay; procedure, shortened: as §1
T3 sequence (Q9D4B1 whole entry): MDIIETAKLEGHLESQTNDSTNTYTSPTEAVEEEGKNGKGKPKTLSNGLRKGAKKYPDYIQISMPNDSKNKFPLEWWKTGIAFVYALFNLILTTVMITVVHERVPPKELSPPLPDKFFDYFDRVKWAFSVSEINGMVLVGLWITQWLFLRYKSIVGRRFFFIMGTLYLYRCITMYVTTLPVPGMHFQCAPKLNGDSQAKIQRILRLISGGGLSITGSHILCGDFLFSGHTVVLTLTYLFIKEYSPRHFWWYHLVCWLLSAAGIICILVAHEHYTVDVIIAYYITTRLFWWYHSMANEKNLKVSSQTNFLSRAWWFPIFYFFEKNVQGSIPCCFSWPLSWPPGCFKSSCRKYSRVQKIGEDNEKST

[4] = Permeability of compound in buffer solution at pH 7.4 by PAMPA method; assay type: ADME; settings: read-out: permeability
Procedure, shortened: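 Membrane permeability measured at pH 7.4.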

[5] = Aqueous solubility of DMSO dissolved compound in buffer solution at pH 6.8 by LC-MS/MS analysis; assay type: physicochemical
Procedure, shortened: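 Compound in DMSO added to aqueous buffer at pH 6.8 and incubated. Precipitate removed by filter-plate filtration; dissolved compound in filtrate quantified by LC/MS/MS.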

[6] = MRT in KK-AY/Ta mouse at 100 mg/kg, po; assay type: ADME, organism-based; settings: in vivo
Procedure, shortened: (§2)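 Single 100 mg/kg dose given orally or subcutaneously to KK-Ay/Ta mice. Plasma drug concentration followed to 24 h. […] MRT is the mean residence time.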

[7] = AUC (0 to 24 hrs) in KK-AY/Ta mouse at 100 mg/kg, po; assay type: ADME, organism-based; set-up: dose 100 mg/kg, time < 24 hr, route oral; settings: in vivo; procedure, shortened: as §2
Mus musculus [8] = assay: In vivo inhibition of SMS2 in KK-AY/Ta mouse assessed as decrease in hepatic SM (22:00) levels at 100 mg/kg, sc qd for 7 days measured after last dosing by LC/MS analysis; assay type: functional, organism-based
Procedure, shortened: (§3)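 Male KK-Ay/Ta mice, 10 weeks old, dosed orally or subcutaneously once or twice daily for 7 days; vehicle-treated controls. Livers removed under anesthesia the morning after the last dose. Tissue homogenized in isopropanol (100 mg/mL) by ball-mill and centrifuged; supernatant SM (22:0) measured by reverse-phase LC/MS.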

[9] = Cmax in KK-AY/Ta mouse at 100 mg/kg, sc; assay type: ADME, organism-based; set-up: dose 100 mg/kg, route subcutaneous; settings: in vivo; procedure, shortened: as §2
Mus musculus [10] = assay: In vivo inhibition of SMS2 in KK-AY/Ta mouse assessed as decrease in hepatic SM (22:00) levels at 100 mg/kg, po qd for 7 days measured after last dosing by LC/MS analysis; assay type: functional, organism-based; procedure, shortened: as §3
Mus musculus [11] = assay: In vivo inhibition of SMS2 in KK-AY/Ta mouse assessed as decrease in hepatic SM (22:00) levels at 200 mg/kg, po bid for 7 days measured after last dosing by LC/MS analysis; assay type: functional, organism-based; procedure, shortened: as §3
Mus musculus [12] = assay: In vivo inhibition of SMS2 in KK-AY/Ta mouse assessed as decrease in hepatic SM (22:00) levels at 200 mg/kg, sc bid for 7 days measured after last dosing by LC/MS analysis; assay type: functional, organism-based; procedure, shortened: as §3
[13] = AUC (0 to 24 hrs) in KK-AY/Ta mouse at 100 mg/kg, sc; assay type: ADME, organism-based; set-up: time < 24 hr, dose 100 mg/kg, route subcutaneous; settings: in vivo; procedure, shortened: as §2
[14] = Drug concentration in KK-AY/Ta mouse at 100 mg/kg, po measured upto 24 hrs; assay type: ADME, organism-based; settings: in vivo, read-out: Drug uptake; procedure, shortened: as §2
[15] = Tmax in KK-AY/Ta mouse at 100 mg/kg, sc; assay type: ADME, organism-based; settings: in vivo; procedure, shortened: as §2
[16] = Tmax in KK-AY/Ta mouse at 100 mg/kg, po; assay type: ADME, organism-based; settings: in vivo; procedure, shortened: as §2
[17] = Drug concentration in KK-AY/Ta mouse at 100 mg/kg, sc measured upto 24 hrs; assay type: ADME, organism-based; settings: in vivo, read-out: Drug uptake; procedure, shortened: as §2
[18] = Cmax in KK-AY/Ta mouse at 100 mg/kg, po; assay type: ADME, organism-based; set-up: dose 100 mg/kg, route oral; settings: in vivo; procedure, shortened: as §2
[19] = MRT in KK-AY/Ta mouse at 100 mg/kg, sc; assay type: ADME, organism-based; settings: in vivo; procedure, shortened: as §2
[20] = Inhibition of SMS (unknown origin); set-up: species or system Homo sapiens

SMILES	IC50 [1] [nM]	IC50 [2] [nM]	IC50 [3] [nM]	Papp [4] [×10⁻⁶ cm/s]	solubility kinetic [5] [µg/mL]	further results
CN(Cc1cc(C(F)(F)F)cc(C(F)(F)F)c1)C(=O)c1c(OCCCC2CCCCC2)c2ccccc2n(C)c1=O	14000	480	190			
CC(C)CCOc1c(C(=O)N(C)Cc2cc(C(F)(F)F)cc(C(F)(F)F)c2)c(=O)n(C)c2ccccc12	> 100000	350	260			
CN(Cc1cc(C(F)(F)F)cc(C(F)(F)F)c1)C(=O)c1c(OCCCC2CCN(C(=O)OC3(C)CC3)CC2)c2cccnc2n(C)c1=O	850	47	3	72.1	< 0.3	
CN(Cc1cc(C(F)(F)F)cc(C(F)(F)F)c1)C(=O)c1c(N2CCCCC2)c2ccccc2n(C)c1=O	> 100000	11000				
CCOc1cc(CN(C)C(=O)c2c(OCCCC3CCN(C(=O)OC(C)(C)C)CC3)c3ccccc3n(C)c2=O)cc(OCC)c1	15000	380	51	27.5	< 0.08	
CN(Cc1cc(C(F)(F)F)cc(C(F)(F)F)c1)C(=O)c1c(OCCOCc2ccccc2)c2ccccc2n(C)c1=O	22000	380	590			
COc1cc(CN(C)C(=O)c2c(OCCCC3CCN(C(=O)OC4(C)CC4)CC3)c3cccnc3n(C)c2=O)cc(C(F)(F)F)c1	2400	45	2.2	42.4	0.79 (≈ 1.23 µM)	MRT [6]: 3 h; AUC(0-t) at 24 h [7]: 18000 ng·h/mL; inhibition (Mus musculus [8]): Active; Cmax [9]: 700 ng/mL; inhibition (Mus musculus [10]): inactive; inhibition (Mus musculus [11]): inactive; inhibition (Mus musculus [12]): Active; AUC(0-t) at 24 h [13]: 12000 ng·h/mL; concentration at 24 h [14]: 7 ng/mL; Tmax [15]: 8 h; Tmax [16]: 0.83 h; concentration at 24 h [17]: 230 ng/mL; Cmax [18]: 6500 ng/mL; MRT [19]: 9.4 h
CN(Cc1cc(C(F)(F)F)cc(C(F)(F)F)c1)C(=O)c1c(OCCCC2CCN(C(=O)OC(C)(C)C)CC2)c2ccccc2n(C)c1=O	3400	30	7.7	1.1	< 0.16	
CN(Cc1cc(C(F)(F)F)cc(C(F)(F)F)c1)C(=O)c1c(OCCCc2ccccc2)c2ccccc2n(C)c1=O	14000	210	120			
CCCOc1c(C(=O)N(C)Cc2cc(C(F)(F)F)cc(C(F)(F)F)c2)c(=O)n(C)c2ccccc12	> 100000	2100				
COc1cc(CN(C)C(=O)c2c(OCCCC3CCN(C(=O)OC(C)(C)C)CC3)c3cnccc3n(C)c2=O)cc(OC)c1	> 100000	1600	340	26	33 (≈ 54.2 µM)	
COc1cc(CN(C)C(=O)c2c(OCCCC3CCN(C(=O)OC(C)(C)C)CC3)c3ccccc3n(C)c2=O)cc(OC)c1	19000	91	19	29.5	1.8 (≈ 2.96 µM)	
CN(Cc1cc(C(F)(F)F)cc(C(F)(F)F)c1)C(=O)c1c(N2CCCC2)c2ccccc2n(C)c1=O	> 100000		1100			
CN(Cc1cc(C(F)(F)F)cc(C(F)(F)F)c1)C(=O)c1c(OCCCC(F)(F)F)c2ccccc2n(C)c1=O	25000	120	240			
CN(Cc1cc(C(F)(F)F)cc(C(F)(F)F)c1)C(=O)c1c(N2CCC(OCc3ccccc3)C2)c2ccccc2n(C)c1=O (centres undefined)	15000	610	660			
COc1cc(CN(C)C(=O)c2c(OCCCC3CCN(C(=O)OC4(C)CC4)CC3)c3cccnc3n(C)c2=O)cc(OC)c1	18000	300	14	20	16 (≈ 26.4 µM)	
COc1cc(CN(C)C(=O)c2c(OCCCC3CCN(C(=O)OC(C)(C)C)CC3)c3cccnc3n(C)c2=O)cc(OC)c1	10000	130	32	24.1	7.3 (≈ 12 µM)	
S=C(S)OC1C[C@H]2C[C@@H]1[C@H]1CCC[C@@H]21 (some centres undefined)						IC50 [20]: > 100000 nM
